Experimental findings from ChEMBL document CHEMBL5223184, “Structure-Based Design of Glycosylated Oxytocin Analogues with Improved Selectivity and Antinociceptive Activity” (ACS Med Chem Lett, 2023) are described below.

SMILES strings stand for the structures. The source made the active and inactive calls. Bridge positions count the residues as written; N and C are the ends. Square brackets hold non-standard residues; d marks the D form. Peptide text beside a SMILES is read from it. * marks the point of attachment. X1 = OC[C@H]1O[C@@H](O[C@H]2[C@H](O)[C@@H](O)[C@H](*)O[C@@H]2CO)[C@H](O)[C@@H](O)[C@H]1O; βGlc = OC[C@H]1O[C@@H](*)[C@H](O)[C@@H](O)[C@@H]1O; Dap = NC[C@H](N)C(=O)O; Aib = CC(C)(N)C(=O)O

One assay addresses T1, Vasopressin V1b receptor (Homo sapiens, UniProt P47901).
T1 sequence (P47901 whole entry): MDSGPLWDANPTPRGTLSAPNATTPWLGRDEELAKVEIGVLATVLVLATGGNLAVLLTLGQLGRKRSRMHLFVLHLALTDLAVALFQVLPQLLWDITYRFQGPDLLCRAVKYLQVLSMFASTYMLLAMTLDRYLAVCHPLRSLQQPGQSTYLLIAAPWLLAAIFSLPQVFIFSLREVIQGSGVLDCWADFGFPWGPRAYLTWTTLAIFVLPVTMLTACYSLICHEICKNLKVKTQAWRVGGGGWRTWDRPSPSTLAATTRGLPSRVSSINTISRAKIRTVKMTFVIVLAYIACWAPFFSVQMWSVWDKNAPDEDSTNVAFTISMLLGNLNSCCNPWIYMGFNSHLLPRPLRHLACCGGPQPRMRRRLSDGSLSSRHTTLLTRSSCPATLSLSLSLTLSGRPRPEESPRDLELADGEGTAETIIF
The assay is described as follows: Activation of human 3X-HA N-tagged AVP1b expressed in CHO-K1 cells incubated for 10 mins by cell Western assay. It is filed as cell-based. In short, it runs like this:
(§1)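 In-cell Western read-out of ERK MAPK activation in CHO cells expressing the human receptor (OTR, AVP1a or AVP1b). Potency reported as mean ± SEM of N = 3 independent experiments.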

For another assay, the target named is Vasopressin V1a receptor (Homo sapiens, UniProt P37288). The assay is described as follows: Activation of human 3X-HA N-tagged AVP1a expressed in CHO-K1 cells incubated for 10 mins by cell Western assay. It is filed as cell-based. In short, it runs like this: as §1
Chain of Vasopressin V1a receptor (P37288 whole entry): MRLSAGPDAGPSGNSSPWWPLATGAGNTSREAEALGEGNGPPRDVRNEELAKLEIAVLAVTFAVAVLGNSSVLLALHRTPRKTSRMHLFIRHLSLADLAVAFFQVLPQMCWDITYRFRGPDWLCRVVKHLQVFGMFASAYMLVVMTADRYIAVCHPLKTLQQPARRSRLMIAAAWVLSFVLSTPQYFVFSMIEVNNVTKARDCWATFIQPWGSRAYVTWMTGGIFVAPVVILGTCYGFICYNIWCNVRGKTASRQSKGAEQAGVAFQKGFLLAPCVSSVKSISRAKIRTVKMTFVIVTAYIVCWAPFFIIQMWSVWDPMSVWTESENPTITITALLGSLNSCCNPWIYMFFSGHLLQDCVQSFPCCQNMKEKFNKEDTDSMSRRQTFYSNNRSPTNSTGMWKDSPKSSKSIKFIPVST
For the next assay, the target named is T2, Oxytocin receptor (Homo sapiens, UniProt P30559).
T2 sequence (P30559 whole entry): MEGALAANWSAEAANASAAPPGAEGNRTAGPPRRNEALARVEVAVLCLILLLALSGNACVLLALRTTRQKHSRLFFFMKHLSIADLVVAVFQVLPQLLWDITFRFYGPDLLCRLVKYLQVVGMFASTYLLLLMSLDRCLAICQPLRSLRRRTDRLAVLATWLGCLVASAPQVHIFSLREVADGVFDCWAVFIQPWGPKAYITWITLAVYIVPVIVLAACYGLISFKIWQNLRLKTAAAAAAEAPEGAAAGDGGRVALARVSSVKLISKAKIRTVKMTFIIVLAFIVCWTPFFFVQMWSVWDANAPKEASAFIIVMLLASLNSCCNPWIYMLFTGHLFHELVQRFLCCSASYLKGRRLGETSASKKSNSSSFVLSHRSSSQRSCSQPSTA
The assay is described as follows: Activation of human 3X-HA N-tagged OTR expressed in CHO-K1 cells incubated for 10 mins by cell Western assay. It is filed as cell-based. The method in brief: as §1

Another assay has as its system Mus musculus. The assay is described as follows: Antinociceptive activity against CD-1 mouse assessed as pain relief at 10 mg/kg, iv measured after 2 hrs by tail flick test. The format is functional, organism-based. In short, it runs like this:
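Male CD-1 mice dosed at 10 mg/kg by intravenous injection into the tail vein. Vehicle, oxytocin and morphine groups run alongside. Tail flick in 52 °C water with a 10 s cutoff. Mean ± SEM, N = 5 mice/group.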

Take `CC[C@H](C)[C@@H]1NC(=O)[C@H](Cc2ccc(O)cc2)NC(=O)[C@@H](N)CC(=O)NC[C@@H](C(=O)N2CCC[C@H]2C(=O)N[C@@H](CC(C)C)C(=O)NCC(=O)N[C@@H](CO[C@@H]2O[C@H](CO)[C@@H](O[C@@H]3O[C@H](CO)[C@H](O)[C@H](O)[C@H]3O)[C@H](O)[C@H]2O)C(N)=O)NC(=O)[C@H](CC(N)=O)NC(=O)[C@H](CCC(N)=O)NC1=O` (H-DYIQN[Dap]PLGS(X1)-NH2; lactam 1-6): the EC50 (commonly the concentration that produces a half-maximal response) at Vasopressin V1b receptor was “Not Active”; at Vasopressin V1a receptor, “Not Active”; on Oxytocin receptor, 160 nM.

With `CC[C@H](C)[C@@H]1NC(=O)[C@H](Cc2ccc(O)cc2)NC(=O)[C@@H](N)CCC(=O)NC[C@@H](C(=O)N2CCC[C@H]2C(=O)N[C@@H](CC(C)C)C(=O)N[C@@H](CO[C@@H]2O[C@H](CO)[C@@H](O)[C@H](O)[C@H]2O)C(N)=O)NC(=O)[C@H](CC(N)=O)NC(=O)[C@H](CCC(N)=O)NC1=O` (H-EYIQN[Dap]PLS(βGlc)-NH2; lactam 1-6), the EC50 result at Vasopressin V1b receptor is “Not Active”; on Vasopressin V1a receptor it was “Not Active”; at Oxytocin receptor, 0.73 nM.

As to `CC[C@H](C)[C@@H]1NC(=O)[C@H](Cc2ccc(O)cc2)NC(=O)[C@@H](N)CCC(=O)NC[C@@H](C(=O)N2CCC[C@H]2C(=O)NC(C)(C)C(=O)NCC(=O)N[C@@H](CO[C@@H]2O[C@H](CO)[C@@H](O)[C@H](O)[C@H]2O)C(N)=O)NC(=O)[C@H](CC(N)=O)NC(=O)[C@H](CCC(N)=O)NC1=O`, the EC50 result at Vasopressin V1b receptor is “Not Active”; at Vasopressin V1a receptor, “Not Active”; at Oxytocin receptor, 0.06 nM. Further, in the assay on Mus musculus, the outcome was Active.

Turning to `CC[C@H](C)[C@@H]1NC(=O)[C@H](Cc2ccc(O)cc2)NC(=O)[C@@H](N)CSSC[C@@H](C(=O)N2CCC[C@H]2C(=O)N[C@@H](CC(C)C)C(=O)NCC(N)=O)NC(=O)[C@H](CC(N)=O)NC(=O)[C@H](CCC(N)=O)NC1=O`, the outcome in the assay with Mus musculus was inactive.

Take `CN1CC[C@]23c4c5ccc(O)c4O[C@H]2[C@@H](O)C=C[C@H]3[C@H]1C5`: the outcome with Mus musculus was Active.

On to `CC[C@H](C)[C@@H]1NC(=O)[C@H](Cc2ccc(O)cc2)NC(=O)[C@@H](N)CC(=O)NC[C@@H](C(=O)N2CCC[C@H]2C(=O)N[C@@H](CC(C)C)C(=O)N[C@@H](CO[C@@H]2O[C@H](CO)[C@@H](O[C@@H]3O[C@H](CO)[C@H](O)[C@H](O)[C@H]3O)[C@H](O)[C@H]2O)C(N)=O)NC(=O)[C@H](CC(N)=O)NC(=O)[C@H](CCC(N)=O)NC1=O` (H-DYIQN[Dap]PLS(X1)-NH2; lactam 1-6), for which the results for the EC50 result on Vasopressin V1b receptor, at Vasopressin V1a receptor and on Oxytocin receptor were “Not Active”, “Not Active” and 0.54 nM, respectively.

As for `CC[C@H](C)[C@@H]1NC(=O)[C@H](Cc2ccc(O)cc2)NC(=O)[C@@H](N)CCC(=O)NC[C@@H](C(=O)N2CCC[C@H]2C(=O)N[C@@H](CC(C)C)C(=O)NCC(N)=O)NC(=O)[C@H](CC(N)=O)NC(=O)[C@H](CCC(N)=O)NC1=O` (H-EYIQN[Dap]PLG-NH2; lactam 1-6), the EC50 result at Vasopressin V1b receptor and on Vasopressin V1a receptor was “Not Active” each time.

Turning to `CC[C@H](C)[C@@H]1NC(=O)[C@H](Cc2ccc(O)cc2)NC(=O)[C@@H](N)CC(=O)NC[C@@H](C(=O)N2CCC[C@H]2C(=O)N[C@@H](CC(C)C)C(=O)NCC(N)=O)NC(=O)[C@H](CC(N)=O)NC(=O)[C@H](CCC(N)=O)NC1=O` (H-DYIQN[Dap]PLG-NH2; lactam 1-6), the EC50 entry on Vasopressin V1b receptor and at Vasopressin V1a receptor was “Not Active” in each case. For the same compound, the result in the assay on Mus musculus was Active.

For the compound `CC[C@H](C)[C@@H]1NC(=O)[C@H](Cc2ccc(O)cc2)NC(=O)[C@@H](N)CCC(=O)NC[C@@H](C(=O)N2CCC[C@H]2C(=O)NC(C)(C)C(=O)N[C@@H](CO[C@@H]2O[C@H](CO)[C@@H](O)[C@H](O)[C@H]2O)C(N)=O)NC(=O)[C@H](CC(N)=O)NC(=O)[C@H](CCC(N)=O)NC1=O` (H-EYIQN[Dap]P[Aib]S(βGlc)-NH2; lactam 1-6), the EC50 entry is “Not Active” at Vasopressin V1b receptor, “Not Active” on Vasopressin V1a receptor and 220 nM at Oxytocin receptor.

`CC[C@H](C)[C@@H]1NC(=O)[C@H](Cc2ccc(O)cc2)NC(=O)[C@@H](N)CC(=O)NC[C@@H](C(=O)N2CCC[C@H]2C(=O)NC(C)(C)C(=O)N[C@H](CO[C@@H]2O[C@H](CO)[C@@H](O)[C@H](O)[C@H]2O)C(N)=O)NC(=O)[C@H](CC(N)=O)NC(=O)[C@H](CCC(N)=O)NC1=O`: the EC50 result at Vasopressin V1b receptor was “Not Active”; on Vasopressin V1a receptor it was “Not Active”; on Oxytocin receptor (cho-k1), 0.28 nM.
